ChEMBL document CHEMBL3414437, “Synthesis of CDDO-amino acid-nitric oxide donor trihybrids as potential antitumor agents against both drug-sensitive and drug-resistant colon cancer” (J Med Chem, 2015)
The source made the active and inactive calls. The calls are words filed in the database; no cut-off is given here.

How the values were obtained:
[1] = Toxicity in male ICR mouse assessed as mouse mortality at 2.38 x 10^3 umol/kg administered as single dose via oral gavage measured up to 14 days post treatment; format: organism-based; conditions: in vivo
How it was run: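 Female or male adult ICR mice, 10 per sex group, were randomised and given a single oral gavage dose of 2,000 mg/kg in cremophor-EL/DMSO/PBS (1:1:8). Total mortality was recorded over days 1–14, and body weight on days 0, 7 and 14 as mean ± SD.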

HCT-8 [2] = assay: Inhibition of MRP1 protein expression in FU-resistant human HCT8 cells at 1 uM in presence of NO scavenger carboxy-PTIO incubated for 24 hrs by Western blotting method; format: functional, cell-based
How it was run: (§1)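 Cells (1 x 10^6) grown 24 h in 6 cm dishes, then exposed in duplicate for 24 h to 0.25, 0.5 or 1 µM compound, with or without PTIO. Lysates (20 µg/lane) were run on 7.5% SDS-PAGE, blotted to PVDF and blocked in 5% milk. HRP secondaries with ECL detection; bands quantified by densitometry against β-actin or GAPDH. Three separate experiments, mean ± SD.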

Mus musculus [3] = assay: Toxicity in nude BALB/c mouse xenografted with FU-resistant human HCT8 cells assessed as abnormal weight changes in liver at 17.8 to 35.7 umol/kg administered as via oral gavage daily for 21 days; format: organism-based, HCT-8; conditions: in vivo, 504 h
How it was run: (§2)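 Male BALB/c nude mice aged 6-8 weeks, implanted s.c. in the right flank with HCT-8/5-FU cells (2 × 10^6). Once tumors reached 180-200 mm3 (days 9-11), randomized to daily gavage for 21 days in cremophor-EL/DMSO/PBS (1:1:8), 0.2 mL. At the end, liver, kidney, lung and heart checked for size, colour and weight. n = 8 per group.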

HCT-8 [4] = assay: Antitumor activity against FU-resistant human HCT8 cells xenografted in nude BALB/c mouse assessed as reduction in tumor volume at 17.8 to 35.7 umol/kg administered as via oral gavage daily for 21 days; format: functional
How it was run: (§3)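 Male BALB/c nude mice, 6–8 weeks old, inoculated s.c. in the right flank with HCT-8/5-FU cells (2 × 10^6). Once tumors reached 180–200 mm3 (days 9–11), mice were randomized (n = 8) to daily oral gavage for 21 days in cremophor-EL/DMSO/PBS (1:1:8). Tumor volume = W2(L/2), caliper-measured every other day, blinded; tumors weighed at end.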

HCT-8 [5] = assay: Induction of nitric oxide release in human HCT8 cells at 150 uM incubated for 150 mins after 150 mins of pre-treatment with 0.75 uM to 192 uM pepT1 substrate Gly-Sar by Griess assay; format: functional, cell-based
How it was run: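 Cells pretreated with Gly-Sar (0.75–192 µM, nine levels) for 150 min, then given compound at 150 µM for 150 min. Intracellular nitrite in lysates measured with Griess reagent (10 min, 37 °C, 540 nm) against a sodium nitrite standard curve. Mean ± SD of three experiments.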

Mus musculus [6] = assay: Toxicity in nude BALB/c mouse xenografted with FU-resistant human HCT8 cells assessed as abnormal color changes in lung at 17.8 to 35.7 umol/kg administered as via oral gavage daily for 21 days; format: organism-based, HCT-8; conditions: in vivo, 504 h; how it was run: as §2
Mus musculus [7] = assay: Toxicity in ICR mouse assessed as abnormality in drinking behavior at 0.60 x 10^3 to 2.38 x 10^3 umol/kg administered as single dose via oral gavage measured up to 14 days post treatment; format: organism-based; conditions: in vivo, 336 h
How it was run: (§4)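 Adult ICR mice of either sex were randomised and given a single oral gavage dose of 500, 1000, 1500 or 2000 mg/kg in cremophor-EL/DMSO/PBS (1:1:8). Survival, behaviour, water and food intake, body weight and activity were monitored for up to 14 days. Body weights were taken on days 0, 7 and 14.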

[8] = biological target: Multidrug resistance-associated protein 1 (Homo sapiens, UniProt P33527); assay: Induction of nitrosylation of MRP1 protein in FU-resistant human HCT8 cells at 0.25 to 1 uM incubated for 24 hrs by Western blotting method; format: cell-based; conditions: hct-8, 24 h
How it was run: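 HCT-8/5-FU cells (1 × 10^6) treated in duplicate for 24 h with 0.25, 0.5 or 1 µM test compound or 1 µM reference, with or without PTIO. Lysates immunoprecipitated overnight at 4 °C with anti-nitrotyrosine antibody on protein G beads. Eluates blotted with specific anti-Pgp, anti-MRP1 or anti-BCRP antibodies and quantified by densitometry. Mean ± SD of three experiments.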

HCT-8 [9] = assay: Antiproliferative activity against 5-FU resistant human HCT8 cells assessed as inhibition of cell proliferation at 0.125 to 0.5 uM incubated for 72 hrs after 24 hrs of pre-treatment with 0.75 uM and 1 .5 uM pepT1 substrate Gly-Sar by MTT assay; format: functional, cell-based
How it was run: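 Cells pretreated with or without Gly-Sar (0.75 or 1.5 µM) for 24 h, then given a range of compound concentrations for 72 h. Proliferation inhibition measured by MTT.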

HCT-8 [10] = assay: Induction of nitric oxide release in human HCT8 cells at 100 uM incubated for 150 mins by Griess assay; format: functional, cell-based
How it was run: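 Cells (1 × 10^6/well) treated in triplicate with compound at 100 µM for 150 min. Lysates mixed with Griess reagent for 10 min at 37 °C and read at 540 nm. Nitrite quantified from a sodium nitrite standard curve; 0.4% DMSO-treated cells served as background. Mean ± SD of three experiments.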

Mus musculus [11] = assay: Toxicity in ICR mouse assessed as abnormality in eating behavior at 0.60 x 10^3 to 2.38 x 10^3 umol/kg administered as single dose via oral gavage measured up to 14 days post treatment; format: organism-based; conditions: in vivo, 336 h; how it was run: as §4
Mus musculus [12] = assay: Toxicity in ICR mouse assessed as general activity changes at 0.60 x 10^3 to 2.38 x 10^3 umol/kg administered as single dose via oral gavage measured up to 14 days post treatment; format: organism-based; conditions: in vivo, 336 h; how it was run: as §4
[13] = Antitumor activity against FU-resistant human HCT8 cells xenografted in nude BALB/c mouse assessed as reduction in tumor weight at 59.4 umol/kg administered as via oral gavage daily for 21 days; format: functional; conditions: HCT-8, po, 504 h; how it was run: as §3
Mus musculus [14] = assay: Toxicity in nude BALB/c mouse xenografted with FU-resistant human HCT8 cells assessed as abnormal color changes in heart at 59.4 umol/kg administered as via oral gavage daily for 21 days; format: organism-based, HCT-8; conditions: in vivo, 504 h; how it was run: as §2
HCT-8 [15] = assay: Inhibition of ERK protein phosphorylation in FU-resistant human HCT8 cells at 1 uM incubated for 24 hrs by Western blotting method; format: cell-based; how it was run: as §1
Mus musculus [16] = assay: Toxicity in nude BALB/c mouse xenografted with FU-resistant human HCT8 cells assessed as abnormal weight changes in liver at 59.4 umol/kg administered as via oral gavage daily for 21 days; format: organism-based, HCT-8; conditions: in vivo, 504 h
How it was run: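 Male BALB/c nude mice, 6-8 weeks old, inoculated s.c. in right flank with HCT-8/5-FU cells (2 × 10^6/mouse). Once tumors reached 180-200 mm3 (9-11 days post-implantation), mice were randomized and dosed by gavage daily for 21 consecutive days in cremophor-EL/DMSO/PBS (1:1:8) (vehicle alone 0.2 mL). Body weights recorded on day 1 and day 21. Organ size, color and weights were inspected for liver, kidney, lung and heart. n = 8 per group; mean ± SD.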

Mus musculus [17] = assay: Toxicity in nude BALB/c mouse xenografted with FU-resistant human HCT8 cells assessed as abnormal weight changes in heart at 59.4 umol/kg administered as via oral gavage daily for 21 days; format: organism-based, HCT-8; conditions: in vivo, 504 h; how it was run: as §2
HCT-8 [18] = assay: Inhibition of HIF-1alpha protein expression in human HCT8 cells at 1 uM incubated for 24 hrs by Western blotting method; format: functional, cell-based; how it was run: as §1

Sequence of Multidrug resistance-associated protein 1 (P33527 whole entry): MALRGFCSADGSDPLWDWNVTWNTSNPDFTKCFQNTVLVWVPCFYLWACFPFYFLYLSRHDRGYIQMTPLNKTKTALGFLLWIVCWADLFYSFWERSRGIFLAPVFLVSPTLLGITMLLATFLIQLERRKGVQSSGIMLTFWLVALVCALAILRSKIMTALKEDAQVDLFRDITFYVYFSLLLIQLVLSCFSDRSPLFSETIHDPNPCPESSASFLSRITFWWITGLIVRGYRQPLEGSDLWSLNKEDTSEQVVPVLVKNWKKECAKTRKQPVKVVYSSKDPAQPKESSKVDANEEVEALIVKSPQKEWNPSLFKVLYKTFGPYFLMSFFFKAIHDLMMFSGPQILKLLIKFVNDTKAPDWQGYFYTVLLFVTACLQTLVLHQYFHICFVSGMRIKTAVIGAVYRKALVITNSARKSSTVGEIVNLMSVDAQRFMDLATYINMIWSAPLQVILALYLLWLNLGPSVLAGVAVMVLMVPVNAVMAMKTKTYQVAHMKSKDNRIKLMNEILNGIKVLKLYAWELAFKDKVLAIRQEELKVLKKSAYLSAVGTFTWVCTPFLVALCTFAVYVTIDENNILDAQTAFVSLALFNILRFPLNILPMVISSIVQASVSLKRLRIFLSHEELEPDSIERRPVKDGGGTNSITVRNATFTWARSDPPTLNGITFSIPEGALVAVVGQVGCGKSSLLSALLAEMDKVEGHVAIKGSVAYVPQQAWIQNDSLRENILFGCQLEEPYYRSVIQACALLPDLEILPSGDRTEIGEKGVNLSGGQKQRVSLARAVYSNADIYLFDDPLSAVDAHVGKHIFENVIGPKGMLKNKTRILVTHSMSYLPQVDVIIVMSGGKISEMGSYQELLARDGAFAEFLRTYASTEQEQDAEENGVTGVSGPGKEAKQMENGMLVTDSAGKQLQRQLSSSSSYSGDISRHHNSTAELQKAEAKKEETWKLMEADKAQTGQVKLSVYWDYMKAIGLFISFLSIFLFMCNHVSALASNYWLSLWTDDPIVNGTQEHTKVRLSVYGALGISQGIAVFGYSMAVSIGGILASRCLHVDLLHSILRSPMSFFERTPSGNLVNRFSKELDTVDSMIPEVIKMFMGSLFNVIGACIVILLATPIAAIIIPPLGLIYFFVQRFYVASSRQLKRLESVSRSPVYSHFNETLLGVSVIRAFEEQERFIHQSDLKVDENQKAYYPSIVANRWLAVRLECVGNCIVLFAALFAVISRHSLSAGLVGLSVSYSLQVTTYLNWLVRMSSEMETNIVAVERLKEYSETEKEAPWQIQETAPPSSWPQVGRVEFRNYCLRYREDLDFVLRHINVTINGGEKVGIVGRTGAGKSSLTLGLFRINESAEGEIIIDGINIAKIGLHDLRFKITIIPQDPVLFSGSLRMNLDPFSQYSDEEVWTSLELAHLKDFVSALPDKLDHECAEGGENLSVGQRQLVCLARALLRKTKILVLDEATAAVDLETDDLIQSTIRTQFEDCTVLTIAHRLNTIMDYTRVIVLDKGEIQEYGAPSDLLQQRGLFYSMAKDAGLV

## CC1(C)CC[C@]2(C(=O)NCC(=O)OCC#CCOc3no[n+]([O-])c3S(=O)(=O)c3ccccc3)CC[C@]3(C)[C@H](C(=O)C=C4[C@@]5(C)C=C(C#N)C(=O)C(C)(C)[C@@H]5CC[C@]43C)[C@@H]2C1
[1]
  mortality at 336 h: 0%
HCT-8 [2]
  inhibition: inactive
Mus musculus [3]
  Activity: Non-toxic
HCT-8 [4]
  inhibition: Dose-dependent effect
HCT-8 [5]
  Activity: inactive
Mus musculus [6]
  Activity: Non-toxic
Mus musculus [7]
  Activity: Non-toxic
[8]
  Activity: Dose-dependent effect
HCT-8 [9]
  inhibition: inactive
HCT-8 [10]
  Activity: Active
Mus musculus [11]
  Activity: Non-toxic
Mus musculus [12]
  Activity: Non-toxic

## COC(=O)[C@]12CCC(C)(C)C[C@H]1[C@H]1C(=O)C=C3[C@@]4(C)C=C(C#N)C(=O)C(C)(C)[C@@H]4CC[C@@]3(C)[C@]1(C)CC2 [BARDOXOLONE METHYL]
[13]
  inhibition in vivo at 59.4 µmol/kg: 58.4%
Mus musculus [14]
  Activity: Non-toxic
HCT-8 [15]
  inhibition: Active
Mus musculus [16]
  Activity: Non-toxic
Mus musculus [17]
  Activity: Non-toxic
HCT-8 [18]
  inhibition: Active
